Source: ChEMBL document CHEMBL1122741, “Substituted 5,6-dihydrofuro[3,2-f]-1,2-benzisoxazole-6-carboxylic acids: high-ceiling diuretics with uricosuric activity” (J Med Chem, 1984)
Active and inactive are the calls of the source. The calls are words filed in the database; no cut-off is given here.

Key:
Rattus norvegicus [1] = assay: ED2(natriuretic potency) is the oral dose(mg/kg) required to produce an excretion of 2 milliequivalents of Na+per kilogram during 0-4 hr in female rats (Highest dose tested was 100 mg/kg); Inactive; type: functional, organism-based; set-up: dose 100 mg/kg
Procedure, shortened: (§1)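 Female Sprague-Dawley rats, 175-225 g, on sucrose and water for 18 h, given 5 mg DOCA sc 2 h before dosing. Compound in 0.2% methylcellulose given by gavage at 2 mL/kg, then a 30 mL/kg load of 0.34% NaCl/0.69% KCl. Individual metabolism cages, urine collected 0-4 h for Na+, K+, Cl-. Two-stage two-dose screen at 2 rats/dose, then at least four doses at 4 rats/dose. ED2 taken from regression of Na+ excretion against log dose.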

Mus musculus [2] = assay: ED6 (natriuretic potency) is the oral dose(mg/kg) required to produce an excretion of 6 milliequivalents of Na+per kilogram during 0-4 hr in male mice (Highest dose tested was 50 mg/kg); type: functional
Procedure, shortened: (§2)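 Male mice, 16-30 g, fed ad libitum beforehand. Compound in 0.2% hydroxypropylmethylcellulose given po at 10 mL/kg, then 0.9% saline po at 3% of body weight. Five mice pooled per metabolism cage, four cages per dose. Combined urine collected 0-4 h and assayed for Na+, K+, Cl-, uric acid as mequiv/kg per cage. ED6 from regression of Na+ against log dose.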

Canis familiaris [3] = assay: ED5(natriuretic potency) is the oral dose(mg/kg) required to produce an excretion of 5 milliequivalents of Na+per kilogram during 0-6 hr in female dogs (Highest dose tested was 30 mg/kg); type: functional, Canis lupus familiaris
Procedure, shortened: (§3)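 Female dogs, conscious, one oral dose per dog per experiment. Urine collected and centrifuged; venous plasma drawn at each collection time. Samples assayed for Na+, K+, Cl-, urate and glucose by standard methods. Cumulative Na+ output expressed as mequiv/kg over 6 h, at least two dogs/dose. ED5 read from regression of Na+ excretion against log dose.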

Rattus norvegicus [4] = assay: ED2(natriuretic potency) is the oral dose(mg/kg) required to produce an excretion of 2 milliequivalents of Na+per kilogram during 0-4 hr in female rats (Highest dose tested was 100 mg/kg); type: functional; procedure, shortened: as §1
Mus musculus [5] = assay: ED6 (natriuretic potency) is the oral dose(mg/kg) required to produce an excretion of 6 milliequivalents of Na+per kilogram during 0-4 hr in male mice (Highest dose tested was 50 mg/kg); Inactive; type: functional, organism-based; set-up: dose 50 mg/kg; procedure, shortened: as §2
Canis familiaris [6] = assay: ED5(natriuretic potency) is the oral dose(mg/kg) required to produce an excretion of 5 milliequivalents of Na+per kilogram during 0-6 hr in female dogs (Highest dose tested was 30 mg/kg); Inactive; type: functional, organism-based; set-up: dose 30 mg/kg; settings: Canis lupus familiaris; procedure, shortened: as §3
Canis familiaris [7] = species: Canis familiaris; assay: urate excreted in female dogs during 0-6 hr; type: ADME, organism-based, Canis lupus familiaris; settings: dog, in vivo
Procedure, shortened: (§4)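 Conscious female dogs dosed at 3 mg/kg po, except one reference at 10 mg/kg, one dose per dog. Urine collected to 6 h and centrifuged; heparinized venous plasma taken at each collection. Na+ and urate measured by standard methods, mean ± SEM over 0-6 h. Compared with vehicle by ANOVA/Duncan's test or unpaired t test.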

Mus musculus [8] = assay: Na+ excretion mequiv /kg in saline-loaded mice administered at a dose 2 […] perorally; type: ADME, organism-based; settings: in vivo, po
Procedure, shortened: (§5)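 Saline-loaded male mice, 16-30 g. Compound po in 0.2% hydroxypropylmethylcellulose at 10 mL/kg, vehicle alone for controls, followed by 0.9% saline po at 3% of body weight. Doses were 0.3-250 mg/kg po. Five mice per metabolism cage, four cages per dose, pooled urine collected for 4 h. Na+ reported as mean ± SEM mequiv/kg; ANOVA with Duncan's test or unpaired t test against control.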

[9] = urate excreted in 4 Cebus monkey''s during 0-6 hr; type: ADME; settings: in vivo
Procedure, shortened: (§6)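 Male and female Cebus monkeys, 4-6 per group, fasted for 6 h after dosing, water ad libitum. 20 mg/kg in 0.2% hydroxypropylmethylcellulose at 1.0 mL/kg by nasogastric tube, then water load of 5% body weight. Urine collected in metabolism pans at 2, 6 and 24 h and assayed for uric acid. Urate in mg/kg over 0-6 h, mean ± SEM.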

Mus musculus [10] = assay: Na+ excretion mequiv /kg in saline-loaded mice administered at a dose 10 […] perorally; type: ADME, organism-based; settings: in vivo, po; procedure, shortened: as §5
Canis familiaris [11] = assay: Na+ excretion mequiv /kg in 6 conscious female dogs administered perorally during 0-6 hr; type: ADME, organism-based, Canis lupus familiaris; settings: dog, in vivo, po; procedure, shortened: as §4
Mus musculus [12] = assay: Na+ excretion mequiv /kg in saline-loaded mice administered at a dose 50 […] perorally; type: ADME, organism-based; settings: in vivo, po; procedure, shortened: as §5
[13] = urate excreted in 6 Cebus monkey''s during 0-6 hr; type: ADME; settings: in vivo; procedure, shortened: as §6
Canis familiaris [14] = assay: Na+ excretion mequiv /kg in conscious female dogs administered perorally during 0-6 hr; type: ADME, organism-based, Canis lupus familiaris; settings: dog, in vivo, po; procedure, shortened: as §4
Canis familiaris [15] = species: Canis familiaris; assay: Urate excreted in female dogs during 0-6 hr; type: ADME, organism-based, Canis lupus familiaris; settings: dog, in vivo; procedure, shortened: as §4
[16] = Urate excreted in 6 Cebus monkey''s during 0-6 hr; type: ADME; settings: in vivo; procedure, shortened: as §6
Mus musculus [17] = assay: Na+ excretion mequiv[…] in saline-loaded mice administered at a dose 10 […] perorally; type: ADME, organism-based; settings: in vivo, po; procedure, shortened: as §5
Mus musculus [18] = assay: Na+ excretion mequiv/kg in saline-loaded mice administered at a dose 2 […] perorally; type: ADME, organism-based; settings: in vivo, po; procedure, shortened: as §5
Mus musculus [19] = assay: Na+ excretion mequiv[…] in saline-loaded mice administered at a dose 10 […] perorally* -significantly different from control(p<0.05) and Duncan's test; type: ADME, organism-based; settings: in vivo, po; procedure, shortened: as §5
Mus musculus [20] = assay: Na+ excretion mequiv/kg in saline-loaded mice administered at a dose 30 […] perorally; type: ADME, organism-based; settings: in vivo, po; procedure, shortened: as §5
Mus musculus [21] = assay: Na+ excretion mequiv/kg in saline-loaded mice administered at a dose 3 […] perorally; type: ADME, organism-based; settings: in vivo, po; procedure, shortened: as §5
Canis familiaris [22] = assay: Na+ excretion mequiv/kg in 4 conscious female dogs administered perorally during 0-6 hr; type: ADME, organism-based, Canis lupus familiaris; settings: dog, in vivo, po; procedure, shortened: as §4
Canis familiaris [23] = species: Canis familiaris; assay: urate excreted in 4 female dogs during 0-6 hr; type: ADME, organism-based, Canis lupus familiaris; settings: dog, in vivo; procedure, shortened: as §4
Mus musculus [24] = assay: Na+ excretion mequiv/kg in 4 saline-loaded mice administered at a dose 50 […] perorally; type: ADME, organism-based; settings: in vivo, po; procedure, shortened: as §5
Mus musculus [25] = assay: Na+ excretion mequiv/kg in saline-loaded mice administered at a dose 10 […] perorally; type: ADME, organism-based; settings: in vivo, po; procedure, shortened: as §5

Question: For `OCC1Cc2cc3c(-c4ccccc4F)noc3c(Cl)c2O1` (configuration not stated), which ED2 (Rattus norvegicus [1]) is on record?
Answer: inactive

Question: And the ED6 (Mus musculus [2])?
Answer: 30 mg/kg

Question: And the ED5 (Canis familiaris [3])?
Answer: 21 mg/kg

Question: Which ED2 (Rattus norvegicus [4]) does the source give for `O=C(O)C1Cc2cc3c(-c4ccc(O)cc4)noc3c(Cl)c2O1` (configuration not stated) here?
Answer: 190 mg/kg

Question: And the ED6 (Mus musculus [5])?
Answer: inactive

Question: What does the source list for `O=C(O)C1Cc2cc3c(-c4ccccc4F)noc3c(Br)c2O1` (configuration not stated)?
Answer: ED2 (Rattus norvegicus [4]): 117.5 mg/kg; ED6 (Mus musculus [2]): 9.9 mg/kg

Question: Which results are given for `CC(C)Cc1noc2c(Cl)c3c(cc12)CC(C(=O)O)O3` (configuration not stated)?
Answer: ED2 (Rattus norvegicus [4]): 0.23 mg/kg; ED5 (Canis familiaris [6]): inactive; ED6 (Mus musculus [2]): 0.47 mg/kg

Question: Which ED2 (Rattus norvegicus [1]) does the source give for `CCOC(=O)C1Cc2cc3c(-c4ccccc4F)noc3c(Cl)c2O1` (configuration not stated) here?
Answer: inactive

Question: What about the ED6 (Mus musculus [5]) of the same molecule?
Answer: inactive

Question: For `N#CC1Cc2cc3c(-c4ccccc4F)noc3c(Cl)c2O1` (configuration not stated), which ED2 (Rattus norvegicus [1]) is on record?
Answer: inactive

Question: What about the ED6 (Mus musculus [5]) of the same molecule?
Answer: inactive

Question: With `O=C(O)C1Cc2cc3c(-c4ccccc4F)noc3c(Cl)c2O1` (stereo in doubt; 15k) as the molecule, how does the Excretion (Canis familiaris [7]) read?
Answer: 0.82 mg/kg

Question: What about the “Na+ excretion” value (Mus musculus [8]) of the same molecule?
Answer: 4.2 m equiv kg-1

Question: And the Excretion [9]?
Answer: 7.08 mg/kg

Question: And the ED2 (Rattus norvegicus [4])?
Answer: 40 mg/kg

Question: And the ED6 (Mus musculus [2]; 50 mg/kg)?
Answer: 4.2 mg/kg

Question: And the “Na+ excretion” value (Mus musculus [10])?
Answer: 8.2 m equiv kg-1

Question: And the “Na+ excretion” value (Canis familiaris [11])?
Answer: 8.18 m equiv kg-1

Question: And the ED5 (Canis familiaris [3]; 30 mg/kg)?
Answer: 0.6 mg/kg

Question: What about the “Na+ excretion” value (Mus musculus [12]) of the same molecule?
Answer: 11.9 m equiv kg-1

Question: Which results are given for `O=C(O)C1Cc2cc3c(-c4ccccc4F)noc3c(Cl)c2O1` (stereo in doubt; 29)?
Answer: Excretion [13]: 8.34 mg/kg; Excretion (Canis familiaris [7]): 1.32 mg/kg; Na+ excretion (Mus musculus [8]): 5.5 m equiv kg-1; Na+ excretion (Canis familiaris [14]): 7.6 m equiv kg-1; ED6 (Mus musculus [2]; 50 mg/kg): 2.95 mg/kg; Na+ excretion (Mus musculus [10]): 8.1 m equiv kg-1; ED5 (Canis familiaris [3]; 30 mg/kg): 0.71 mg/kg; Na+ excretion (Mus musculus [12]): 13.2 m equiv kg-1

Question: Which Excretion (Canis familiaris [15]) does the source give for `O=C(O)C1Cc2cc3c(-c4ccccc4F)noc3c(Cl)c2O1` (stereo in doubt; 30) [listing 1 of 2 here] here?
Answer: 1.25 mg/kg

Question: What about the “Na+ excretion” value (Mus musculus [8]) of the same molecule?
Answer: 2.8 m equiv kg-1

Question: What about the Excretion [16] of the same molecule?
Answer: 8.32 mg/kg

Question: And the “Na+ excretion” value (Canis familiaris [14])?
Answer: 0.62 m equiv kg-1

Question: What about the “Na+ excretion” value (Mus musculus [10]) of the same molecule?
Answer: 3.2 m equiv kg-1

Question: And the “Na+ excretion” value (Mus musculus [12])?
Answer: 3.5 m equiv kg-1

Question: Which ED5 (Canis familiaris [6]) does the source give for `O=C(O)C1Cc2cc3c(-c4ccccc4F)noc3c(Cl)c2O1` (stereo in doubt; 30) [listing 2 of 2 here] here?
Answer: inactive

Question: And the ED6 (Mus musculus [5])?
Answer: inactive

Question: What does the source list for `C=C(CC)C(=O)c1ccc(OCC(=O)O)c(Cl)c1Cl` [ETHACRYNIC ACID]?
Answer: Na+ excretion (Mus musculus [17]): 3.2 mequiv/kg; Na+ excretion (Mus musculus [18]): 2.9 mequiv/kg; Na+ excretion (Mus musculus [19]): 5.9 mequiv/kg

Question: Which Excretion (Canis familiaris [7]) does the source give for `NS(=O)(=O)c1cc(C(=O)O)c(NCc2ccco2)cc1Cl` [FUROSEMIDE] here?
Answer: 0.7 mg/kg

Question: And the “Na+ excretion” value (Mus musculus [8])?
Answer: 3.7 m equiv kg-1

Question: What about the Excretion [9] of the same molecule?
Answer: 4.03 mg/kg

Question: What about the ED2 (Rattus norvegicus [4]) of the same molecule?
Answer: 9.5 mg/kg

Question: What about the “Na+ excretion” value (Canis familiaris [14]) of the same molecule?
Answer: 5.23 m equiv kg-1

Question: And the ED6 (Mus musculus [2])?
Answer: 5 mg/kg

Question: What about the “Na+ excretion” value (Mus musculus [10]) of the same molecule?
Answer: 7.9 m equiv kg-1

Question: And the ED5 (Canis familiaris [3])?
Answer: 3.5 mg/kg

Question: And the “Na+ excretion” value (Mus musculus [12])?
Answer: 11.5 m equiv kg-1

Question: With `NS(=O)(=O)c1cc2c(cc1Cl)NCNS2(=O)=O` [HYDROCHLOROTHIAZIDE] as the molecule, how does the “Na+ excretion” value (Mus musculus [20]) read?
Answer: 6.7 m equiv kg-1

Question: What about the “Na+ excretion” value (Mus musculus [21]) of the same molecule?
Answer: 4.5 m equiv kg-1

Question: Which Excretion [9] does the source give for `CC1(c2ccccc2)Cc2cc(OCC(=O)O)c(Cl)c(Cl)c2C1=O` (configuration not stated) [INDACRINONE] here?
Answer: 9.53 mg/kg

Question: And the “Na+ excretion” value (Canis familiaris [22])?
Answer: 1.44 m equiv kg-1

Question: What about the ED2 (Rattus norvegicus [4]) of the same molecule?
Answer: 5.2 mg/kg

Question: What about the “Na+ excretion” value (Mus musculus [18]) of the same molecule?
Answer: 4 m equiv kg-1

Question: What about the Excretion (Canis familiaris [23]) of the same molecule?
Answer: 0.71 mg/kg

Question: What about the ED6 (Mus musculus [2]) of the same molecule?
Answer: 4.4 mg/kg

Question: And the “Na+ excretion” value (Mus musculus [24])?
Answer: 12.6 m equiv kg-1

Question: What about the ED5 (Canis familiaris [3]) of the same molecule?
Answer: 7.64 mg/kg

Question: What about the “Na+ excretion” value (Mus musculus [25]) of the same molecule?
Answer: 8 m equiv kg-1
